This passage reports folding enthalpy and Tm results from the array DNA melting data of Ke et al. (doi:10.1101/2024.01.08.574731).

The nature of data set [1]: folding enthalpy; higher = less favourable; fluorescence melt of hairpins on a sequencing array, two-state fit. As to conditions: sodium 0.088 M. The procedure, abridged: (§1)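 Two-state fits, bootstrapped, provided melting temperature and folding enthalpy from Cy3 fluorescence normalised to pre-quench Cy3 and to control constructs. Library hairpins with annealed Cy3 and quencher oligos were imaged on a sequenced MiSeq flow cell in 50 mM Na-HEPES pH 8.0, 25 mM NaCl, at 2.5 °C intervals up to 60 °C. Four replicates were combined with inverse-variance weighting. A 9.35 °C upward shift was applied to fitted temperatures to match UV melts.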

Data set [2] is described as follows: melting temperature; fluorescence melt of hairpins on a sequencing array, two-state fit, raised by 9.35 °C to match UV melts. The following applies: sodium 0.088 M. The essentials: as §1

With GATCTACGACTAGATC ((((((....)))))), the folding enthalpy in data set [1] was -32.1 kcal/mol. For the same sequence, in data set [2], the Tm is 35 °C.
As to GGGTGCGAAAGCAACCCC ((((((....)))..))), in data set [1], the folding enthalpy is -12.4 kcal/mol. In addition, the Tm in data set [2] was found to be 66.6 °C.
As for GATATCCGAAAGGAAATC (((.(((....))).))), in data set [1], the folding enthalpy was -27.2 kcal/mol. In addition, in data set [2], the Tm was 37.1 °C.
Turning to GCTTTCGAAAGAAAGAGC ((((((....)))..))), the folding enthalpy in data set [1] is -19.7 kcal/mol. For the same sequence, in data set [2], the Tm came to 43.5 °C.
With GACATACGAAAGTACGTC (((.(((....))).))), the folding enthalpy in data set [1] is -27 kcal/mol. In addition, the Tm in data set [2] worked out at 42.5 °C.
CGTTCCGGAAACGGTACG (((.(((....))).))): the folding enthalpy in data set [1] was -31.5 kcal/mol. Also, the Tm in data set [2] is 50 °C.
With GTGTCTGGAAACAGGCAC (((.(((....))).))), the folding enthalpy in data set [1] was -33.4 kcal/mol. For the same sequence, in data set [2], the Tm was 54.5 °C.
AACTTGAAAAAGTT (((((....))))): in data set [1], the folding enthalpy was -14.2 kcal/mol. For the same sequence, the Tm in data set [2] was 30.4 °C.
Turning to GCCGCGCGAAAGCGTCGC ((..(((....)))..)), the folding enthalpy in data set [1] was -10.1 kcal/mol. The Tm in data set [2] turned out to be 58 °C.
In the case of GTTGAGGAAACTCAAC ((((((....)))))), the folding enthalpy in data set [1] is -32.2 kcal/mol. For the same sequence, in data set [2], the Tm was 53.4 °C.
As to GATCACAGTAGTGATC ((((((....)))))), the folding enthalpy in data set [1] is -40.1 kcal/mol. The Tm in data set [2] was 59 °C.
As to TTCTGGAAACAGAA (((((....))))), the folding enthalpy in data set [1] is -15.6 kcal/mol. Also, the Tm in data set [2] was 35.4 °C.
GGCGCAGGAAACTGTGCC (((.(((....))).))): the folding enthalpy in data set [1] is -47.6 kcal/mol. Besides, the Tm in data set [2] turned out to be 61.2 °C.
In the same order, the values of GCGAAGCGAAAGCCTTGC ((.(.((....)).).)) are -7.85 kcal/mol and 36.3 °C.
For GCGTAGATACGC ((((....)))), in data set [1], the folding enthalpy was -19.8 kcal/mol. Also, the Tm in data set [2] came out at 52.9 °C.
As for GATCTTGAGAAAGATC ((((((....)))))), the folding enthalpy in data set [1] was -32.1 kcal/mol. In addition, in data set [2], the Tm stood at 45.9 °C.
In the same order, the values of GCCTTGCGAAAGCTATGC ((.(.((....)).).)) are -8.48 kcal/mol and 44.5 °C.
On to GGAGGTGGAAACGCCTCC (((((.(....).))))), for which the folding enthalpy in data set [1] was -50 kcal/mol. Further, the Tm in data set [2] came to 57.2 °C.
Taken in the same sequence, the figures for GGGTATGCGAAAGCACCC (((..(((....)))))) were -21.2 kcal/mol and 50.4 °C.
In the same order, the values of GCAGTCGAAAGACGTTGC ((((((....)))..))) are -17 kcal/mol and 45.9 °C.
Taken in the same sequence, the figures for GCTTCGCGAAAGCGATGC ((.((((....)))).)) were -17.4 kcal/mol and 65.7 °C.
For the sequence GTAGCGGGAAACTGCTAC (((((.(....).))))), in data set [1], the folding enthalpy was -37.1 kcal/mol. For the same sequence, in data set [2], the Tm was found to be 53.6 °C.
For GTCATGCGAAAGCACGAC (((.(((....))).))), in data set [1], the folding enthalpy is -27.5 kcal/mol. Further, the Tm in data set [2] came out at 52.3 °C.
Taken in the same sequence, the figures for CGTTGCCGGAAACGGACG (((..(((....)))))) were -13.3 kcal/mol and 44.3 °C.
Turning to GAGCAACCGAAAGGTCTC (((..(((....)))))), in data set [1], the folding enthalpy was -13.1 kcal/mol. Besides, the Tm in data set [2] came out at 30.1 °C.
For the sequence GCATGCTCGAAAGAGTGC (((..(((....)))))), the folding enthalpy in data set [1] is -15.8 kcal/mol. Besides, the Tm in data set [2] amounted to 34.3 °C.
In the same order, the values of GGCAGCGAAAGCTTAGCC ((((((....)))..))) are -25.7 kcal/mol and 51.7 °C.
GGATTGCGAAAGCATCC (((.(((....)))))): the folding enthalpy in data set [1] was -20.8 kcal/mol. Moreover, in data set [2], the Tm was 50.8 °C.
In the case of GGGACTGGAAACAGTCTC (.(((((....))))).), in data set [1], the folding enthalpy is -20.6 kcal/mol. The Tm in data set [2] was 51.7 °C.
In the same order, the values of GATCTAGAGATAGATC ((((((....)))))) are -26.2 kcal/mol and 39.1 °C.
In the case of GAAGAGCGAAAGCTGTTC (((.(((....))).))), in data set [1], the folding enthalpy was -24.9 kcal/mol. Also, in data set [2], the Tm was found to be 49.2 °C.
Turning to CGCTACCGGAAACGGGCG (((..(((....)))))), in data set [1], the folding enthalpy is -22.5 kcal/mol. Moreover, in data set [2], the Tm was determined as 49.4 °C.
As for GCAACTGCGAAAGCATGC (((..(((....)))))), the folding enthalpy in data set [1] is -13.5 kcal/mol. Besides, the Tm in data set [2] is 40.2 °C.
Regarding GTGGTTCCGAAAGGACAC (((..(((....)))))), in data set [1], the folding enthalpy is -17.3 kcal/mol. The Tm in data set [2] came to 40 °C.
GTATTGGAAACAATAC ((((((....)))))): in data set [1], the folding enthalpy was -26.9 kcal/mol. Moreover, in data set [2], the Tm amounted to 46.5 °C.
As for GCACCGCGAAAGCTGGGC ((.(.((....)).).)), in data set [1], the folding enthalpy was -19.1 kcal/mol. Moreover, in data set [2], the Tm stood at 57.5 °C.
Taken in the same sequence, the figures for GTGGAGGGAAACCTTCGC (.(.(((....))).).) were -26.7 kcal/mol and 34.1 °C.
